How the values were obtained:
[1] = Drug uptake in tumor of athymic mouse xenografted with human MCF7 cells at 100 mg/kg, po after 8 hrs; type: ADME, organism-based, Neoplasm; design: dose 100 mg/kg, route oral; settings: read-out: Drug uptake
[2] = Plasma concentration in athymic mouse plasma xenografted with human MCF7 cells at 100 mg/kg, po after 8 hrs; type: ADME, organism-based; design: dose 100 mg/kg, route oral
[3] = test system: Mus musculus; assay: In vivo inhibition of mTORC1-mediated phosphorylation of 4EBP1 at ([…]) in human MCF7 cells xenografted into athymic nude mouse at 100 mg/kg, po after 16 hrs by Western blotting analysis relative to control; type: functional; settings: MCF7, 16 h
[4] = test system: Mus musculus; assay: In vivo inhibition of mTORC1-mediated phosphorylation of 4EBP1 at ([…]) in human MCF7 cells xenografted into athymic nude mouse at 100 mg/kg, po after 4 hrs by Western blotting analysis relative to control; type: functional; settings: MCF7, 4 h
How it was run: (§1)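 MCF-7 cells (DMEM, 10% FBS) were implanted subcutaneously at 5 × 10^6 cells in 50% cold HBSS/50% growth-factor-reduced matrigel into the hindflank of 5−8 week old female nude mice. At tumor size 40−150 mg, mice received a single oral dose of 100 mg/kg. Tumor lysates were pooled per group. Phospho-AKT (S473, T308), p70S6K (T389), S6 (S240/244) and 4E-BP1 (T37/46) were measured by Western blot normalized to α-tubulin.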

[5] = test system: Mus musculus; assay: In vivo inhibition of mTORC1-mediated phosphorylation of pS6 at (serine 240/244) in human MCF7 cells xenografted into athymic nude mouse at 100 mg/kg, po after 16 hrs by Western blotting analysis relative to control; type: functional; settings: MCF7, 16 h; how it was run: as §1
[6] = test system: Mus musculus; assay: In vivo inhibition of mTORC1-mediated phosphorylation of pS6 at (serine 240/244) in human MCF7 cells xenografted into athymic nude mouse at 100 mg/kg, po after 4 hrs by Western blotting analysis relative to control; type: functional; settings: MCF7, 4 h; how it was run: as §1
[7] = test system: Mus musculus; assay: In vivo inhibition of mTORC1-mediated phosphorylation of p70S6K at […] in human MCF7 cells xenografted into athymic nude mouse at 100 mg/kg, po after 32 hrs by Western blotting analysis relative to control; type: functional; settings: MCF7, 32 h; how it was run: as §1
[8] = test system: Mus musculus; assay: In vivo inhibition of mTOR1-mediated phosphorylation of p70S6K at […] in human MCF7 cells xenografted into athymic nude mouse at 100 mg/kg, po after 8 hrs by Western blotting analysis relative to control; type: functional; settings: MCF7, 8 h
[9] = test system: Mus musculus; assay: In vivo inhibition of mTORC1-mediated phosphorylation of p70S6K at […] in human MCF7 cells xenografted into athymic nude mouse at 100 mg/kg, po after 4 hrs by Western blotting analysis relative to control; type: functional; settings: MCF7, 4 h; how it was run: as §1
[10] = test system: Mus musculus; assay: In vivo inhibition of mTORC2-mediated phosphorylation of AKT at […] in human MCF7 cells xenografted into athymic nude mouse at 100 mg/kg, po after 32 hrs by Western blotting analysis relative to control; type: functional; settings: MCF7, 32 h; how it was run: as §1
[11] = Drug uptake in tumor of athymic mouse xenografted with human PC3 cells at 100 mg/kg, po after 24 hrs; type: ADME, organism-based, Neoplasm, PC-3; design: dose 100 mg/kg, route oral; settings: read-out: Drug uptake
How it was run: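 PC-3 cells (3 × 10⁶, passages 10–14, in ice-cold HBSS) were implanted sc in 5–8 week old male nude mice. Tumors of 200–500 mg received a single oral 100 mg/kg dose. Plasma and tumor were collected at 1, 4, 8, 16, 24 and 32 h and homogenized in buffer. Lysates were pooled per group (n = 5), and phospho-proteins were measured by Western blot normalized to α-tubulin.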

[12] = test system: Mus musculus; assay: In vivo inhibition of mTORC1-mediated phosphorylation of 4EBP1 at ([…]) in human PC3 cells xenografted into athymic nude mouse at 100 mg/kg, po after 32 hrs by Western blotting analysis relative to control; type: functional; settings: PC-3, 32 h
How it was run: (§2)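 PC-3 cells grown in DMEM with 20% FBS were implanted subcutaneously at 3 × 10^6 cells in ice-cold HBSS into the hindflank of 5−8 week old male nude mice. At tumor size 200−500 mg, mice received a single oral dose of 100 mg/kg. Plasma and tumors were collected at 1, 4, 8, 16, 24 and 32 h. Tumor lysates from each group (n = 5) were pooled. Phospho-proteins were quantified by Western blot and normalized to α-tubulin.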

[13] = target: Vascular endothelial growth factor receptor 1 (Homo sapiens, UniProt P17948); assay: Inhibition of FLT1 (unknown origin)
[14] = target: DNA-dependent protein kinase catalytic subunit (Homo sapiens, UniProt P78527); assay: Inhibition of DNA-PK (unknown origin)
[15] = Volume of distribution at steady state in cynomolgus monkey at 3 mg/kg, iv; type: ADME, organism-based, Macaca fascicularis; design: dose 3 mg/kg, route intravenous; settings: in vivo, read-out: Vdss
[16] = Volume of distribution at steady state in athymic nude mouse at 10 mg/kg, iv; type: ADME, organism-based; design: dose 10 mg/kg, route intravenous; settings: in vivo, read-out: Vdss
[17] = Volume of distribution at steady state in CD rat at 3 mg/kg, iv; type: ADME, organism-based; design: dose 3 mg/kg, route intravenous; settings: in vivo, read-out: Vdss
[18] = AUC (0 to infinity) in Beagle dog at 3 mg/kg, po; type: ADME, organism-based, Canis lupus familiaris; design: time infinity, dose 3 mg/kg, route oral; settings: plasma
How it was run: (§3)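 Single-dose PK: female athymic nude mice (10 mg/kg), female CD rats and male beagle dogs (3 mg/kg), male cynomolgus monkeys (3 mg/kg), given iv and by oral gavage. Solution in EPW (5% ethanol/45% PEG400/water), with 1:2 HCl (m/m) for mouse, rat and dog and 1:1.5 HCl (m/m) for monkey. Plasma levels followed over 24 h.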

[19] = AUC (0 to infinity) in athymic nude mouse at 10 mg/kg, po; type: ADME, organism-based; design: dose 10 mg/kg, route oral, time infinity; settings: plasma; how it was run: as §3
[20] = Cmax in cynomolgus monkey at 3 mg/kg, iv; type: ADME, organism-based, Macaca fascicularis; design: dose 3 mg/kg, route intravenous; settings: in vivo; how it was run: as §3
[21] = Cmax in athymic nude mouse at 10 mg/kg, po; type: ADME, organism-based; design: dose 10 mg/kg, route oral; settings: in vivo; how it was run: as §3
[22] = test system: MCF7; assay: Antitumor activity against human MCF7 cells xenografted in athymic nude mouse at 100 mg/kg, po qd for 14 days relative to control; type: functional
How it was run: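 Female athymic nude (NCr) mice, 5–8 weeks old, bearing subcutaneous MCF-7 tumors staged at 100–200 mg. Compound given orally qd for 14 days at 50 or 100 mg/kg as a solution/fine suspension in water with a 1:1 molar ratio of 1 N HCl. Caliper tumor mass = length × width²/2, measured twice weekly; body mass recorded daily.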

[23] = Cmax in CD rat at 3 mg/kg, po; type: ADME, organism-based; design: dose 3 mg/kg, route oral; settings: in vivo; how it was run: as §3
[24] = Plasma protein binding in mouse at 5 uM; type: ADME, cell-free; settings: read-out: PPB (converted)
[25] = Metabolic stability in human liver microsomes after 30 mins; type: ADME, Microsome; settings: read-out: Stability
[26] = test system: Mus musculus; assay: In vivo inhibition of mTORC1-mediated phosphorylation of pS6 at (serine 240/244) in human PC3 cells xenografted into athymic nude mouse at 100 mg/kg, po after 24 hrs by Western blotting analysis relative to control; type: functional; settings: PC-3, 24 h; how it was run: as §2
[27] = test system: Mus musculus; assay: In vivo inhibition of mTORC1-mediated phosphorylation of pS6 at (serine 240/244) in human PC3 cells xenografted into athymic nude mouse at 100 mg/kg, po after 16 hrs by Western blotting analysis relative to control; type: functional; settings: PC-3, 16 h; how it was run: as §2
[28] = target: Voltage-gated inwardly rectifying potassium channel KCNH2 (Homo sapiens, UniProt Q12809); assay: Activity at human ERG by patch clamp technique
How it was run: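 hERG current measured by manual patch clamp.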

Sequence of Vascular endothelial growth factor receptor 1 (P17948 whole entry): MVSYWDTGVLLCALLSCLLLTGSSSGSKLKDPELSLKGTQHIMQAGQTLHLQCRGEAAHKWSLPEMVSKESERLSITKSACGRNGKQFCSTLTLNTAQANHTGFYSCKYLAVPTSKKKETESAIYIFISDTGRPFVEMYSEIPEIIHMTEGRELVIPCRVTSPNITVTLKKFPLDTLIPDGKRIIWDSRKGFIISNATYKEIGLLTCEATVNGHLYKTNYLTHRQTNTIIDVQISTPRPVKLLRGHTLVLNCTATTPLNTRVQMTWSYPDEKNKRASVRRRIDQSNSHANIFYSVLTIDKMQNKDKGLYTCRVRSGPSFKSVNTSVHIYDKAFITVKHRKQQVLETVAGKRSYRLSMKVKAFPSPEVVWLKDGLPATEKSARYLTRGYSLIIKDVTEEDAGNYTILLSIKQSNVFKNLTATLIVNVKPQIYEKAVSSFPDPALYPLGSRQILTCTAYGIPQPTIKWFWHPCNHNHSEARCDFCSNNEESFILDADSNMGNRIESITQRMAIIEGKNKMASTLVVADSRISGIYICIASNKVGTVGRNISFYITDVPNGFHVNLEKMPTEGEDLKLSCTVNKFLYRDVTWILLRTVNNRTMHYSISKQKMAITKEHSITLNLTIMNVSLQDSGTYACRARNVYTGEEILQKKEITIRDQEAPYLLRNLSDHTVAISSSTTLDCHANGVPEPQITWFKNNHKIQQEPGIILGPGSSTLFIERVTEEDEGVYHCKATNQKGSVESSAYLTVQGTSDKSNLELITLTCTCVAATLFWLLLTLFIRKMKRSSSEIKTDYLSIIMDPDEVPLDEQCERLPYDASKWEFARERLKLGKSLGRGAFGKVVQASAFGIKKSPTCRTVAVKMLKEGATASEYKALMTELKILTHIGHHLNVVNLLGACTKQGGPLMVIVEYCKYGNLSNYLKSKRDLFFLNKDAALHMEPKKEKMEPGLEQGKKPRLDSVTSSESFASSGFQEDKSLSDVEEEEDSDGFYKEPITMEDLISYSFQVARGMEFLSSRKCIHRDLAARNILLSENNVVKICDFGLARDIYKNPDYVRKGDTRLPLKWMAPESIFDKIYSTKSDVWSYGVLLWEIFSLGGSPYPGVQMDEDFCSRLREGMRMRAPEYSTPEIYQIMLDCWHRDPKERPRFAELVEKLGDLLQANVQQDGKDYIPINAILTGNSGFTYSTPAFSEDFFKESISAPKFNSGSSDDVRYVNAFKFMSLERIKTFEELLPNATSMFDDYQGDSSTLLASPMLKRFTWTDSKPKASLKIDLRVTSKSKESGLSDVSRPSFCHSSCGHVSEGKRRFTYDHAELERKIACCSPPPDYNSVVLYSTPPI
Sequence of Voltage-gated inwardly rectifying potassium channel KCNH2 (Q12809 whole entry): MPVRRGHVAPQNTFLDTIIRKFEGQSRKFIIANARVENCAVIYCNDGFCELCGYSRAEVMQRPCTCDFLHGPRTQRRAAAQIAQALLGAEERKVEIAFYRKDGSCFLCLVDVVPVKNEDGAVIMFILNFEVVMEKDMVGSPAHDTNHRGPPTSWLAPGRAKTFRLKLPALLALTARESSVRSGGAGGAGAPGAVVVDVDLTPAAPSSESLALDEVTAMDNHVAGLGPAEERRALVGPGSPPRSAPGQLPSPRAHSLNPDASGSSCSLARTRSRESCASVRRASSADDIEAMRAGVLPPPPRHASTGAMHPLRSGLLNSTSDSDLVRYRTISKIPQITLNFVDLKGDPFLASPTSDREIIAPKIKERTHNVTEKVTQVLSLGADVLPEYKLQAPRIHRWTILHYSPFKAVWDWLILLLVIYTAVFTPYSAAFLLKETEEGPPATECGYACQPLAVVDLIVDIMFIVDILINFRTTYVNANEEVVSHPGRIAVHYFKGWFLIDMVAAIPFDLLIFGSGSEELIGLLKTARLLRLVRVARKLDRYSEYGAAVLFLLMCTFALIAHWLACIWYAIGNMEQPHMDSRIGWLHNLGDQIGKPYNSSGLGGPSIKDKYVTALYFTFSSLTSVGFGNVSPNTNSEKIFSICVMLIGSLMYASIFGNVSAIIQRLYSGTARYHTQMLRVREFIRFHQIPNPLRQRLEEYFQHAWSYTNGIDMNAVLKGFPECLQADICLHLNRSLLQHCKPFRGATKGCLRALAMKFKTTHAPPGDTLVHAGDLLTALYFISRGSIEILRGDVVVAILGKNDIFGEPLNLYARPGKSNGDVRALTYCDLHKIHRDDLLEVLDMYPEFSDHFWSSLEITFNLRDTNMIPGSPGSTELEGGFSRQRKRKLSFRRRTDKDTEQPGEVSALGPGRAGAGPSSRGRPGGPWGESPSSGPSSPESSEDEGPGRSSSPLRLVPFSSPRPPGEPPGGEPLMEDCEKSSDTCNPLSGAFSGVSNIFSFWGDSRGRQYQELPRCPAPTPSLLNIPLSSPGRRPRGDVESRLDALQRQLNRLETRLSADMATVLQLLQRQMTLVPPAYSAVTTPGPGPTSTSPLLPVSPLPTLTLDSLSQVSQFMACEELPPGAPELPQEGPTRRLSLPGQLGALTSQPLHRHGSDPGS

Cc1c(C(=O)N2CCOc3ccc(-c4ccc(N)nc4)cc3C2)ccc(S(C)(=O)=O)c1F
concentration at 8 h [1]: 16600 nM | concentration at 8 h [2]: 16500 nM | inhibition in vivo at 100 mg/kg [3]: 56% | inhibition in vivo at 100 mg/kg [4]: 85% | inhibition in vivo at 100 mg/kg [5]: 36% | inhibition in vivo at 100 mg/kg [6]: 94% | inhibition in vivo at 100 mg/kg [7]: 2% | inhibition in vivo at 100 mg/kg [8]: 81% | inhibition in vivo at 100 mg/kg [9]: 85% | inhibition in vivo at 100 mg/kg [10]: 10% | concentration at 24 h [11]: 110 nM | inhibition in vivo at 100 mg/kg [12]: 33% | IC50 [13]: > 3.5 µM | IC50 [14]: 8.83 µM | Vd [15]: 6.42 L/kg | Vd [16]: 1.96 L/kg | Vd [17]: 1.27 L/kg | AUC(0-inf) [18]: 7.66 µM·h | AUC(0-inf) [19]: 2.51 µM·h | Cmax [20]: 950 nM | Cmax [21]: 1300 nM | Activity [22]: 40% | Cmax [23]: 707 nM | fraction unbound at 5 µM [24]: 0.16 | remaining at 0.5 h [25]: 93% | inhibition in vivo at 100 mg/kg [26]: 8% | inhibition in vivo at 100 mg/kg [27]: 71% | Activity [28]: 15.9 µM

Source: ChEMBL document CHEMBL2331117 (J Med Chem, 2013)
